# ChEMBL document CHEMBL4346670, “Discovery of Novel Janus Kinase (JAK) and Histone Deacetylase (HDAC) Dual Inhibitors for the Treatment of Hematological Malignancies” (J Med Chem, 2019)
# Calls of active or inactive are those of the source. The rule behind the calls is not given here.
# Key:
# [1] = biological target: Histone deacetylase; experiment: Inhibition of HDAC in human HeLa nuclear extract using Boc-Lys(acetyl)-AMC as substrate preincubated for 5 mins followed by substrate addition and measured after 30 mins by fluorescence assay; format: cell-based
# [2] = biological target: Tyrosine-protein kinase JAK1 (Homo sapiens, UniProt P23458); experiment: Inhibition of recombinant human JAK1 using Ulight-CAGAGAIETDKEYYTVKD as substrate measured after 60 mins by LANCE assay
# Sequence of Tyrosine-protein kinase JAK1 (P23458 whole entry): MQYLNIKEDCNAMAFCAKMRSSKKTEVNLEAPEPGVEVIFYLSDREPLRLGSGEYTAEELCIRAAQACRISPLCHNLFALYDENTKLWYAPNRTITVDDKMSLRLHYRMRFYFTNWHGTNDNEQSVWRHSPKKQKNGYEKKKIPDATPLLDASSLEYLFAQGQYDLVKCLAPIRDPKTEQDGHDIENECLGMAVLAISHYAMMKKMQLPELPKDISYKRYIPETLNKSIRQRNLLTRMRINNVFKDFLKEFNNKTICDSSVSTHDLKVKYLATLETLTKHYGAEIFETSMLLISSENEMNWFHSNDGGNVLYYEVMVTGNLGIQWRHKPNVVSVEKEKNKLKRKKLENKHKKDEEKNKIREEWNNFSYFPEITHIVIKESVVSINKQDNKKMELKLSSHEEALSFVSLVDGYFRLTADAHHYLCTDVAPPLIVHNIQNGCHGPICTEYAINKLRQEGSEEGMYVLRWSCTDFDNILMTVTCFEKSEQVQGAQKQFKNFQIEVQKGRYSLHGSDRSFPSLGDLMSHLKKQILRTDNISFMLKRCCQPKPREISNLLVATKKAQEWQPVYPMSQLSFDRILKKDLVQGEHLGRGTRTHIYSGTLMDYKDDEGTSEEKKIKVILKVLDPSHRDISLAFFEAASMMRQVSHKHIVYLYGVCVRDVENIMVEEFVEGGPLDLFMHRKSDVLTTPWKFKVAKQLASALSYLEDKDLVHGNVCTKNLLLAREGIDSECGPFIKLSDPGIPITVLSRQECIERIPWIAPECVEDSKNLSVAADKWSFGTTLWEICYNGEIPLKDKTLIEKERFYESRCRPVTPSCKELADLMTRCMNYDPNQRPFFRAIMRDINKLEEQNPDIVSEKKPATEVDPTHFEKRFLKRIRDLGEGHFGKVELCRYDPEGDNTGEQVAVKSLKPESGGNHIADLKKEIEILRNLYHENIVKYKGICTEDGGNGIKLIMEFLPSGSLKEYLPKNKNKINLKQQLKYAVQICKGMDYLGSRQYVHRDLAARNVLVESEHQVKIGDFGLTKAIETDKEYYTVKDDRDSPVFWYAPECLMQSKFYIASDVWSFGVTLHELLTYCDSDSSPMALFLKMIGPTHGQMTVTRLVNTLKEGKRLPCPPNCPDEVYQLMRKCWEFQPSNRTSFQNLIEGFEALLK
# Summary of the method: (§1)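 Human recombinant JAK enzyme assays run by a contract lab. IC50 was taken from a non-linear curve fit, with all parameters allowed to float. Assays were run in replicate (n>2) and reported as mean ± SD.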
# [3] = biological target: Non-receptor tyrosine-protein kinase TYK2 (Homo sapiens, UniProt P29597); experiment: Inhibition of recombinant human TYK2 using Ulight-CAGAGAIETDKEYYTVKD as substrate measured after 60 mins by LANCE assay; summary of the method: as §1
# Sequence of Non-receptor tyrosine-protein kinase TYK2 (P29597 whole entry): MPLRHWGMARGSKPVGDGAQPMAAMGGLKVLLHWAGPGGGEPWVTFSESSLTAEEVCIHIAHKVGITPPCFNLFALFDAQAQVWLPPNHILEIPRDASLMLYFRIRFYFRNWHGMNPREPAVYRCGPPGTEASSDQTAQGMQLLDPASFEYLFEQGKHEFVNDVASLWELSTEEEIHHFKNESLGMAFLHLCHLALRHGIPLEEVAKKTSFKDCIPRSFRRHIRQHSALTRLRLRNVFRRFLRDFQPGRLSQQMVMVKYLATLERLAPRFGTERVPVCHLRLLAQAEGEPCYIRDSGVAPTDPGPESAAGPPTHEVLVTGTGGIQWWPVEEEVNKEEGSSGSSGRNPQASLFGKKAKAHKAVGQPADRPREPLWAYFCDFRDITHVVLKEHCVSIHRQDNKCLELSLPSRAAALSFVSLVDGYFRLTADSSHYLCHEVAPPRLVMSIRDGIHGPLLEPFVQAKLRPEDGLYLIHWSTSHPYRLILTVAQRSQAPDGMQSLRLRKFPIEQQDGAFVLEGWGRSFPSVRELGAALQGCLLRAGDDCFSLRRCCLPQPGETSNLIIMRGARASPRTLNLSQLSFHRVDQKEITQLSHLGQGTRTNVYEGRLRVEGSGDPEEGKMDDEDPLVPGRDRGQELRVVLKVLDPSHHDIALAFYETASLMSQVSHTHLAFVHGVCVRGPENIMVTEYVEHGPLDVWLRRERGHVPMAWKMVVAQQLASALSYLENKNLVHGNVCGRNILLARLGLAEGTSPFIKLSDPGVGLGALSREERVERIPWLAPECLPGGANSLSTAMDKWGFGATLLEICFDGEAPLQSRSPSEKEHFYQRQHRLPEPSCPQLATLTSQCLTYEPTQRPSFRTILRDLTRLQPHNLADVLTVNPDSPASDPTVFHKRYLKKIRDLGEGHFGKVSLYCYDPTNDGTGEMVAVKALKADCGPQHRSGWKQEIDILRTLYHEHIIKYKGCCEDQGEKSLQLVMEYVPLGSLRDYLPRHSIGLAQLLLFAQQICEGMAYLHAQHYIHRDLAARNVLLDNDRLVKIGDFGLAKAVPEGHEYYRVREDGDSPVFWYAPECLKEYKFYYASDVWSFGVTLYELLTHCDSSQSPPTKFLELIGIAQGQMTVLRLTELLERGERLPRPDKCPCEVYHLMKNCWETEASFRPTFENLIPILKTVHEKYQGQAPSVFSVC
# [4] = system: Jurkat; experiment: Antiproliferative activity against human Jurkat cells assessed as reduction in cell viability after 48 hrs by MTT assay; format: functional, cell-based
# [5] = system: MOLT-4; experiment: Antiproliferative activity against human MOLT4 cells assessed as reduction in cell viability after 48 hrs by MTT assay; format: functional, cell-based; settings: MOLT-4, 48 h
# Summary of the method: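 Cells kept in RPMI1640 with 10% FBS at 37 °C, 5% CO2. Seeded and grown for 12 h, then exposed to a range of compound concentrations for 48 h. 0.5% MTT added for 4 h, formazan dissolved in DMSO, absorbance read at 570 nm.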
# [6] = biological target: T1, Tyrosine-protein kinase JAK3 (Homo sapiens, UniProt P52333); experiment: Inhibition of recombinant human JAK3 using Ulight-CAGAGAIETDKEYYTVKD as substrate measured after 60 mins by LANCE assay
# T1 sequence (P52333 whole entry): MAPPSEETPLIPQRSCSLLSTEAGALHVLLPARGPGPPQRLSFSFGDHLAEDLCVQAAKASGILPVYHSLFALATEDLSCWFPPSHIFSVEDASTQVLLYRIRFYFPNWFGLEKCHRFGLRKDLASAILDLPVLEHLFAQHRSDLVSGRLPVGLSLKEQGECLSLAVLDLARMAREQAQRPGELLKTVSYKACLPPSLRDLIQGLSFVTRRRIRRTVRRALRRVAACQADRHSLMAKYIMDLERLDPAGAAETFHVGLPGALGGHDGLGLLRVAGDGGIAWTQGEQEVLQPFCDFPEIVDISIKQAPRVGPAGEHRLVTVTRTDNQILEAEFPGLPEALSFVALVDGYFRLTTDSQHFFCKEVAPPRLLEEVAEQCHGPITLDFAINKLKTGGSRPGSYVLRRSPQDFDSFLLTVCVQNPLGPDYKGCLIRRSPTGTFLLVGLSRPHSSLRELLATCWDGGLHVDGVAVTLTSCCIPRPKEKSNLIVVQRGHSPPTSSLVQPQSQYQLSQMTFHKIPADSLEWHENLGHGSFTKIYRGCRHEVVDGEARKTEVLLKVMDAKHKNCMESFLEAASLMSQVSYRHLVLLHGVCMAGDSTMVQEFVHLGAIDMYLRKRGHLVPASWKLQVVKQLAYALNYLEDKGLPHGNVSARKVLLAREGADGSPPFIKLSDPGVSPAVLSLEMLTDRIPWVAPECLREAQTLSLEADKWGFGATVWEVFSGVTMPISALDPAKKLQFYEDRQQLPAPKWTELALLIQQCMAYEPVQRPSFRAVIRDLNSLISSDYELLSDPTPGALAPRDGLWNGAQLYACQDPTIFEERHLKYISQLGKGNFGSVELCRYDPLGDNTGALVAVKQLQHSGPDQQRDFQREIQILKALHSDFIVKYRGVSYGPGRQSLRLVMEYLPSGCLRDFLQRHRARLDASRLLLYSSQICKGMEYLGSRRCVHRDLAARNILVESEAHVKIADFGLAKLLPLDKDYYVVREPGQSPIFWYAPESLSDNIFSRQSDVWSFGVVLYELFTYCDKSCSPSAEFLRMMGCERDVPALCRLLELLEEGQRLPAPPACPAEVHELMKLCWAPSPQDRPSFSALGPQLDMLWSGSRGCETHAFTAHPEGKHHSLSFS
# [7] = system: K562; experiment: Antiproliferative activity against human K562 cells assessed as reduction in cell viability after 48 hrs by MTT assay; format: functional, cell-based; settings: K562, 48 h
# [8] = system: HEL; experiment: Antiproliferative activity against HEL cells harboring JAK2 V617F mutant assessed as reduction in cell viability after 48 hrs by MTT assay; format: functional, cell-based; settings: Homo sapiens
# [9] = biological target: T2, Histone deacetylase (Homo sapiens) (UniProt Q13547+O15379+Q9UBN7+Q92769+Q9UQL6+Q8WUI4+Q9BY41+Q96DB2+P56524+Q9UKV0+Q969S8); experiment: Inhibition of HDAC in human HeLa nuclear extract at 10 uM using Boc-Lys(acetyl)-AMC as substrate preincubated for 5 mins followed by substrate addition and measured after 30 mins by fluorescence assay; format: cell-free
# Summary of the method: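 HeLa nuclear extract mixed with compound and held at 37 °C for 5 min. Boc-Lys(acetyl)-AMC added and incubated 30 min at 37 °C. Quenched with developer containing trypsin and trichostatin A, then 20 min at 37 °C. Fluorescence read at ex 390/em 460 nm; inhibition calculated relative to control wells.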
# [10] = biological target: T3, Histone deacetylase 2 (Homo sapiens, UniProt Q92769); experiment: Inhibition of HDAC2 (unknown origin) using Boc-Lys(acetyl)-AMC as substrate preincubated for 5 mins followed by substrate addition and measured after 30 mins by fluorescence assay
# T3 sequence (Q92769 whole entry): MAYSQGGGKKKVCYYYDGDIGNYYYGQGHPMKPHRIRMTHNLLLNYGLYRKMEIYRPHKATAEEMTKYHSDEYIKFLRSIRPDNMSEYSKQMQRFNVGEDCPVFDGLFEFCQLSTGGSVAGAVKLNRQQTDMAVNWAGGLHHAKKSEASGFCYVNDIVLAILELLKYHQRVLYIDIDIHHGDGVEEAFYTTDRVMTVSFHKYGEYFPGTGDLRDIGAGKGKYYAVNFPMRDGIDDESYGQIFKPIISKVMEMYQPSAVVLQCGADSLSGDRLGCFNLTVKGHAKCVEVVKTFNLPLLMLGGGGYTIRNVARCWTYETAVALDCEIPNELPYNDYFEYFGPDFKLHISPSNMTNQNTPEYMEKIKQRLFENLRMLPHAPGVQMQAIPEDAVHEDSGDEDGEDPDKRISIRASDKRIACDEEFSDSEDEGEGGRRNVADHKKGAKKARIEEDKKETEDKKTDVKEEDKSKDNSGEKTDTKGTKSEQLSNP
# [11] = biological target: T4, Protein deacetylase HDAC6 (Homo sapiens, UniProt Q9UBN7); experiment: Inhibition of HDAC6 (unknown origin) using Boc-Lys(acetyl)-AMC as substrate preincubated for 5 mins followed by substrate addition and measured after 30 mins by fluorescence assay
# T4 sequence (Q9UBN7 whole entry): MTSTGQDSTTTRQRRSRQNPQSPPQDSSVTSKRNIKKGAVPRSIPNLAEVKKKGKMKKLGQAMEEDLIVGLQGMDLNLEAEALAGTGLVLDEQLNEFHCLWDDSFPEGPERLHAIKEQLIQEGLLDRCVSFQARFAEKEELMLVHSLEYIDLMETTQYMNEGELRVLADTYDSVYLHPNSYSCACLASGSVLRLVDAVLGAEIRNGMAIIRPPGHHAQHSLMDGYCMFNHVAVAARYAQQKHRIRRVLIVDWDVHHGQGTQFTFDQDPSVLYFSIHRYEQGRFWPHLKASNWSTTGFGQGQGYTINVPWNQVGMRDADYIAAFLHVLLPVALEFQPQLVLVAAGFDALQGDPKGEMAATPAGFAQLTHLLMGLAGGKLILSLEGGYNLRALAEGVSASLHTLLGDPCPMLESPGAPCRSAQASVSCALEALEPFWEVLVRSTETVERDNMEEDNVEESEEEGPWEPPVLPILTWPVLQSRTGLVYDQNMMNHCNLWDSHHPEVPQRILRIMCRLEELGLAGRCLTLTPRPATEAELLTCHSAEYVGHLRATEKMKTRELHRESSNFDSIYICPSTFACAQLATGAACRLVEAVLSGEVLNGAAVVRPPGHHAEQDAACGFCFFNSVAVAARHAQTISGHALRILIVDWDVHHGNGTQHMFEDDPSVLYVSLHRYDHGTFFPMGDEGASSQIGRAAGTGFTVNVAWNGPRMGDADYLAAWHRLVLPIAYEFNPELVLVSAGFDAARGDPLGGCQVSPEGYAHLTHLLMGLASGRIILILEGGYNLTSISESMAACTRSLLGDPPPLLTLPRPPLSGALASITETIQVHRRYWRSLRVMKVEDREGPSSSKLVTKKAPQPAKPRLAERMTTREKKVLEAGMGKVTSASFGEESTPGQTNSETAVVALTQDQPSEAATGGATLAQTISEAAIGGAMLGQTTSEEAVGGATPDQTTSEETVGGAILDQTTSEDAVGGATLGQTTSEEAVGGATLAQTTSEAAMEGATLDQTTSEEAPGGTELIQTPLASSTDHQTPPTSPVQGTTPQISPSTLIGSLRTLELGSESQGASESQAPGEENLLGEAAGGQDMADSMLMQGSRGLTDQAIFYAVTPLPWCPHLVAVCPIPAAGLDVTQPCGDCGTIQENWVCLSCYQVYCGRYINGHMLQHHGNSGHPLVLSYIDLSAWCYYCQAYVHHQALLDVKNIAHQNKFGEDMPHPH
# [12] = biological target: Tyrosine-protein kinase JAK2 (Homo sapiens, UniProt O60674); experiment: Inhibition of recombinant human JAK2 using Ulight-CAGAGAIETDKEYYTVKD as substrate measured after 60 mins by LANCE assay
# Sequence of Tyrosine-protein kinase JAK2 (O60674 whole entry): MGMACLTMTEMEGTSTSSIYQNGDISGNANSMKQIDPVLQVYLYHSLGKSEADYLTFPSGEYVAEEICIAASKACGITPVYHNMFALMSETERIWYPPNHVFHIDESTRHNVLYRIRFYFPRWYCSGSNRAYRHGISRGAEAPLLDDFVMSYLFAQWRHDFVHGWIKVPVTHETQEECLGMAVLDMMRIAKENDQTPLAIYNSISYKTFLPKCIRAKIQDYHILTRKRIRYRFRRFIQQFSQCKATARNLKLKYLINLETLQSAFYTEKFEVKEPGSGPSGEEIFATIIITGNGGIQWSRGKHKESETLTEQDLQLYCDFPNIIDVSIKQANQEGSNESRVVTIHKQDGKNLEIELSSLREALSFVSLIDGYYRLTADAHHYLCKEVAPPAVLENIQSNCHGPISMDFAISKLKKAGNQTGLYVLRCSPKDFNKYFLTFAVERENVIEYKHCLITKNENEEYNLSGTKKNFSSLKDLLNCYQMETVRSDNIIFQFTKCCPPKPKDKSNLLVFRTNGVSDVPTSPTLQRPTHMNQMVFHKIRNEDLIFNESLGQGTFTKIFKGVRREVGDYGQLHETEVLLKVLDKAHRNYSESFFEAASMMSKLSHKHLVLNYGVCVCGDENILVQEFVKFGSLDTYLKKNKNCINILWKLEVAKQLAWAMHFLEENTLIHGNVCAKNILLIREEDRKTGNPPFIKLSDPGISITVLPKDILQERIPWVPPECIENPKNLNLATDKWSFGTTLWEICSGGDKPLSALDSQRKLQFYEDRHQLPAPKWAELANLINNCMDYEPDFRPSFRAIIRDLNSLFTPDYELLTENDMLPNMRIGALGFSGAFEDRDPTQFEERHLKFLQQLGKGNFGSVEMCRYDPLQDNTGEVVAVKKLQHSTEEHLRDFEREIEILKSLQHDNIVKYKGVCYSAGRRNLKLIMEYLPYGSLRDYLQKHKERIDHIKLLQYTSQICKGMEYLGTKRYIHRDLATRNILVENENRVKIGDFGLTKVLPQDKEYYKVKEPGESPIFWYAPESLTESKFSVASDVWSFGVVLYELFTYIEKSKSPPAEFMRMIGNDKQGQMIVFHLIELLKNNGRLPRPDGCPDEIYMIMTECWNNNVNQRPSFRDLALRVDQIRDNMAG
# [13] = biological target: T5, Histone deacetylase 8 (Homo sapiens, UniProt Q9BY41); experiment: Inhibition of HDAC8 (unknown origin) using Boc-Lys(trifluoroacetyl)-AMC as substrate preincubated for 5 mins followed by substrate addition and measured after 30 mins by fluorescence assay
# T5 sequence (Q9BY41 whole entry): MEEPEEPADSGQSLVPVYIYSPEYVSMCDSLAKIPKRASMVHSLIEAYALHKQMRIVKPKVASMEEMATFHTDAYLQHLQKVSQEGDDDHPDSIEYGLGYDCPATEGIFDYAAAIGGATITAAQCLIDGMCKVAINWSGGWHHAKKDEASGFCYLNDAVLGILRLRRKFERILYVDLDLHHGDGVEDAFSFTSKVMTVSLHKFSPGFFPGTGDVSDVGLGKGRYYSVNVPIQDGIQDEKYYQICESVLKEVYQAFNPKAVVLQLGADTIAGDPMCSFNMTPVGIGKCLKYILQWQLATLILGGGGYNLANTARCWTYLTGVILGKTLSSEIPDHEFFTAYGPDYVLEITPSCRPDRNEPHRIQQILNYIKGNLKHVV
# [14] = biological target: T2, Histone deacetylase (Homo sapiens); experiment: Potency index, ratio of SAHA IC50 to test compound IC50 for inhibition of HDAC in human HeLa cell nuclear extract; format: cell-based
# Summary of the method: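 HeLa cell nuclear extract was incubated with serial concentrations of compound for 5 min at 37 °C. Boc-Lys(acetyl)-AMC substrate was added for 30 min at 37 °C, then developer containing trypsin and TSA for 20 min. Fluorescence was read at ex 390/em 460 nm against control wells.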
# [15] = biological target: T3, Histone deacetylase 2; settings: A549, at 80 to 400 nM
IC50 [1] [nM],IC50 [2] [nM],IC50 [3] [nM],IC50 [4] [nM],IC50 [5] [nM],IC50 [6] [nM],IC50 [7] [nM],inhibition [9],IC50 [10] [nM],IC50 [11] [nM],IC50 [12] [nM],IC50 [13] [nM],Ratio IC50 [14],inhibition [15],Structure (SMILES),IC50 [8] [nM]
–,–,–,–,–,–,–,inactive,–,–,–,–,–,–,Clc1cccc(Nc2nc(Nc3cn[nH]c3)ncc2Cl)c1,–
40,30,60,–,–,3.7,–,–,–,–,50,–,–,–,O=C(CCCCCCn1cc(Nc2ncc(Cl)c(N3CCCCC3)n2)cn1)NO,–
3,–,–,130,170,–,620,–,–,–,10,–,> 50,–,COc1ccc(Nc2nc(Nc3cnn(CCCCCCC(=O)NO)c3)ncc2Cl)cc1,210
569,–,–,–,–,–,–,–,1400,310,46,5100,–,–,O=C(CCCCn1cc(Nc2ncc(Cl)c(Nc3ccc(F)cc3)n2)cn1)NO,–
2,10,94,100,120,7.6,320,–,–,–,14,–,> 50,–,O=C(CCCCCCn1cc(Nc2ncc(Cl)c(Nc3ccc(Cl)cc3)n2)cn1)NO,120
3,–,–,–,–,–,–,–,–,–,> 100,–,> 50,–,O=C(CCCCCCn1cc(Nc2ncc(F)c(Nc3ccc(F)cc3)n2)cn1)NO,–

# More lines, now with the values behind:
Structure (SMILES),IC50 [1] [nM],IC50 [2] [nM],IC50 [3] [nM],IC50 [4] [nM],IC50 [5] [nM],IC50 [6] [nM],IC50 [7] [nM],inhibition [9],IC50 [10] [nM],IC50 [11] [nM],IC50 [12] [nM],IC50 [13] [nM],Ratio IC50 [14],inhibition [15],IC50 [8] [nM]
O=C(CCCCCCn1cc(Nc2ncc(Cl)c(NC3CC3)n2)cn1)NO,13,14,12,50,150,2,380,–,–,–,–,–,–,–,80
O=C(CCCCCCCn1cc(Nc2ncc(Cl)c(Nc3ccc(F)cc3)n2)cn1)NO,38,–,–,–,–,–,–,–,430,300,61,1700,–,–,–
O=C(/C=C/c1ccc(Cn2cc(Nc3ncc(Cl)c(Nc4ccc(F)cc4)n3)cn2)cc1)NO,144,–,–,150,330,–,1030,–,1000,63,43,14100,–,–,600
O=C(CCCCCCn1cc(Nc2ncc(Cl)c(Nc3ccc(F)cc3)n2)cn1)NO,3,–,–,120,220,–,500,–,–,–,15,–,> 50,–,210
CNc1nc(Nc2cnn(CCCCCCC(=O)NO)c2)ncc1Cl,15,–,–,70,110,–,590,–,190,29,36,4070,–,Active,100
O=C(NO)c1ccc(Cn2cc(Nc3ncc(Cl)c(Nc4ccc(F)cc4)n3)cn2)cc1,62,–,–,–,–,–,–,–,730,13,21,120,–,–,–
